Test results from ChEMBL document CHEMBL4680084, “New β-Lactam Derivatives Modulate Cell Adhesion and Signaling Mediated by RGD-Binding and Leukocyte Integrins” (J Med Chem, 2016).
Active and inactive are the calls of the source. The calls are words filed in the database; no cut-off is given here.

How the values were obtained:
[1] = molecular target: Integrin alpha-IIb/beta-3 (Homo sapiens, UniProt P05106+P08514); assay: Inhibition of fibrinogen binding to alpha2bbeta3 isolated from human HEL cells incubated for 1 hr by […] competitive solid-phase binding assay
Chain of Integrin alpha-IIb/beta-3 (P05106 27-788 limits assumed): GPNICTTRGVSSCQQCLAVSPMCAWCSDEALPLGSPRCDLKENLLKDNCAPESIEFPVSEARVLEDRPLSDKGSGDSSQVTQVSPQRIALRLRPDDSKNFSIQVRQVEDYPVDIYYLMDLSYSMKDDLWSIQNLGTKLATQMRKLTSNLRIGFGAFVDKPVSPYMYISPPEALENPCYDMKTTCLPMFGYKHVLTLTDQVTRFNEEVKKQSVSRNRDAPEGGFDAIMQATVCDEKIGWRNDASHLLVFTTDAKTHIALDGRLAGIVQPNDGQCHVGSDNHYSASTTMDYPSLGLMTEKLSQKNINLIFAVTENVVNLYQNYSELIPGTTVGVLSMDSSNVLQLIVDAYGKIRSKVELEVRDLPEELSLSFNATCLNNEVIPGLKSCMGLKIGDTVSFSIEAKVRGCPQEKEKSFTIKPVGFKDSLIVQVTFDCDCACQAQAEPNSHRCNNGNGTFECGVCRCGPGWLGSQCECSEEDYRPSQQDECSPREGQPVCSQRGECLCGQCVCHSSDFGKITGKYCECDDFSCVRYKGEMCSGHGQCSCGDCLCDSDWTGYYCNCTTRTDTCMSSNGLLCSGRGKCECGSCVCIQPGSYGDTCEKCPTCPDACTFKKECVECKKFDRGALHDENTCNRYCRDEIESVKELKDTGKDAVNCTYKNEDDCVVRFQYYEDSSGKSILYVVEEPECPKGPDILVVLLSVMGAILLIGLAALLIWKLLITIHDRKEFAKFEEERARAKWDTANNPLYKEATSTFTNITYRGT
Chain of Integrin alpha-IIb/beta-3 (P08514 32-887 limits assumed): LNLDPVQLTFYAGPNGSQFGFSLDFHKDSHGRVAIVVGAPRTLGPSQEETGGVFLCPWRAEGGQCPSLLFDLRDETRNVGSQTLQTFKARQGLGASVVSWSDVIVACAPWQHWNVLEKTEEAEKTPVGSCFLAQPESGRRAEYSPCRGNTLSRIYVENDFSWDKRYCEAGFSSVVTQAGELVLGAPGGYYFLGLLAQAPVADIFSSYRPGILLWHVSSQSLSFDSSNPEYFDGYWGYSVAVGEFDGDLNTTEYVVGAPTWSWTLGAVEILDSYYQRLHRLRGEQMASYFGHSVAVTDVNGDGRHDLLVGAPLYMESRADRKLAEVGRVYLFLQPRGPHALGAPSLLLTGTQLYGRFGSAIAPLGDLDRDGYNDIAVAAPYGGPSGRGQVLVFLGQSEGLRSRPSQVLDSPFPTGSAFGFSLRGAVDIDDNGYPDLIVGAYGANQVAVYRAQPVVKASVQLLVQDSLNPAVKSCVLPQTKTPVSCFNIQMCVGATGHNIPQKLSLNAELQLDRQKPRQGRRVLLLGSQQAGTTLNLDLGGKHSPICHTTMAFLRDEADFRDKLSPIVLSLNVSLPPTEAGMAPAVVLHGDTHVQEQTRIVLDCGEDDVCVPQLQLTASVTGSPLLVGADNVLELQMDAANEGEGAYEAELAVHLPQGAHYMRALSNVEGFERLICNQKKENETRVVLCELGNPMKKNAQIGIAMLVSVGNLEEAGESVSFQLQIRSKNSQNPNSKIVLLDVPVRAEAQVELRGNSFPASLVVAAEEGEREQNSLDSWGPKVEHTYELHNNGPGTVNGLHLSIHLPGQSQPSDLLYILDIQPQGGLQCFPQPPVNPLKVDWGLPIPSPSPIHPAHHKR
Chain of Integrin alpha-IIb/beta-3 (P08514 891-1039 limits assumed): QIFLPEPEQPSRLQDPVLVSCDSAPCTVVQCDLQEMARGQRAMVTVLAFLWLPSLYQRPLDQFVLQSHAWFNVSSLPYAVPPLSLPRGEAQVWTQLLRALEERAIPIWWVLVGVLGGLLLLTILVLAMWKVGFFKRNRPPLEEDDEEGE

K562 = assay: Toxicity in human K562 cells assessed as induction of cell necrosis and/or apoptosis incubated for 3 hrs by annexin V-PE and 7-AAD staining based by flow cytometry; details: k562, 3 h
In short: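 After 3 h incubation, cells resuspended in complete medium and stained with annexin V-PE/7-AAD reagent for 20 min at room temperature in the dark. Flow cytometry sorted cells into viable, early apoptotic and late apoptotic/necrotic populations.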

Integrin alpha-V/beta-3 [2] = molecular target: T1, Integrin alpha-V/beta-3 (Homo sapiens, UniProt P05106+P06756); assay: Agonist activity at alphaVbeta3 in human SK-MEL-24 cells assessed as increase in cell adhesion to fibronectin pre-incubated for 30 mins before fibronectin and further incubated for 1 hr by nitrophenyl-N-acetyl-beta-D-glucosaminide substrate based chromogenic assay
In short: (§1)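 Compound or methanol vehicle pre-incubated with cells for 30 min at room temperature. Cells then plated on wells coated overnight at 4 °C with fibronectin 10 µg/mL (SK-MEL-24, K562, HT-29) or fibrinogen 10 µg/mL (MCF7, HEL). Seeding was 50,000 cells/well, or 100000 for HEL. Adhesion ran 1 h at room temperature. Wells washed with 1% BSA/PBS. Adherent cells read by hexosaminidase substrate, absorbance 405 nm. Quadruplicate, at least three repeats.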
Target sequence in this assay (P05106 27-788 limits assumed): as the sequence (P05106 27-788 limits assumed) above
Target sequence in this assay (P06756 31-889 limits assumed): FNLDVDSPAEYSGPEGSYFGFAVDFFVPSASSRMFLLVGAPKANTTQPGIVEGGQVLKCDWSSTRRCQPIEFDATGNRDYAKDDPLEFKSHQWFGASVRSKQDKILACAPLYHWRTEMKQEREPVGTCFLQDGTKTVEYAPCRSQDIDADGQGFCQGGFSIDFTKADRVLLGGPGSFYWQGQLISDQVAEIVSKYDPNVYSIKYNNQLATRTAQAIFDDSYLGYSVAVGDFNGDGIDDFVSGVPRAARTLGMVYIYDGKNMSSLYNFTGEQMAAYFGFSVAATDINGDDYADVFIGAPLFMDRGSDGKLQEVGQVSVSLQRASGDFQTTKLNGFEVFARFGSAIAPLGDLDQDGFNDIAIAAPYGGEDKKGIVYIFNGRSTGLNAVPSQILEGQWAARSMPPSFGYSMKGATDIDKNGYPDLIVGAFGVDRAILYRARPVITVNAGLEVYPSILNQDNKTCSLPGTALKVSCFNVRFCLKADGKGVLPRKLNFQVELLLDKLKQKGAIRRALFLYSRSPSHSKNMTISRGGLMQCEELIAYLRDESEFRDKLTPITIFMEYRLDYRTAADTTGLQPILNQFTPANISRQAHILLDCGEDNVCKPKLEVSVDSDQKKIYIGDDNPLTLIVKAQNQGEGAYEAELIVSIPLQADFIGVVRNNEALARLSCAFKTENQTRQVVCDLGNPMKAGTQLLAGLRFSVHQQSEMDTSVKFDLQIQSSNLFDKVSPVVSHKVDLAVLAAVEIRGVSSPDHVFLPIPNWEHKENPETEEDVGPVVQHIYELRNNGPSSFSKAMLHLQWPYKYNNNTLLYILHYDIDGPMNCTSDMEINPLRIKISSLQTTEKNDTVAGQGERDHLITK
Target sequence in this assay (P06756 891-1048 limits assumed): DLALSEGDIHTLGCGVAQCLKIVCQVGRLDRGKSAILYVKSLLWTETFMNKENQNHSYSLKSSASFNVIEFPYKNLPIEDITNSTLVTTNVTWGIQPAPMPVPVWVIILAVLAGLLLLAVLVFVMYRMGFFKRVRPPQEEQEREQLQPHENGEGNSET

Integrin alpha-V/beta-3 [3] = molecular target: T1, Integrin alpha-V/beta-3; assay: Antagonist activity at alphaVbeta3 in human SK-MEL-24 cells assessed as reduction in cell adhesion to fibronectin pre-incubated for 30 mins before fibronectin and further incubated for 1 hr by nitrophenyl-N-acetyl-beta-D-glucosaminide substrate based chromogenic assay
In short: as §1, with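 “BSA/PBS.” for “BSA/PBS. Adherent cells read by hexosaminidase substrate, absorbance 405 nm.”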
Target sequence in this assay (P05106 27-788 limits assumed): as the sequence (P05106 27-788 limits assumed) above
Target sequence in this assay (P06756 31-889 limits assumed): as the sequence (P06756 31-889 limits assumed) above
Target sequence in this assay (P06756 891-1048 limits assumed): as the sequence (P06756 891-1048 limits assumed) above

Integrin alpha-4/beta-1 [4] = molecular target: T2, Integrin alpha-4/beta-1 (Homo sapiens, UniProt P05556+P13612); assay: Agonist activity at alpha4beta1 in human Jurkat E6.1 cells assessed as increase in cell adhesion to VCAM1 pre-incubated for 30 mins before VCAM1 and further incubated for 30 mins by […]; assay type: cell-based
T2 sequence (P05556 whole entry): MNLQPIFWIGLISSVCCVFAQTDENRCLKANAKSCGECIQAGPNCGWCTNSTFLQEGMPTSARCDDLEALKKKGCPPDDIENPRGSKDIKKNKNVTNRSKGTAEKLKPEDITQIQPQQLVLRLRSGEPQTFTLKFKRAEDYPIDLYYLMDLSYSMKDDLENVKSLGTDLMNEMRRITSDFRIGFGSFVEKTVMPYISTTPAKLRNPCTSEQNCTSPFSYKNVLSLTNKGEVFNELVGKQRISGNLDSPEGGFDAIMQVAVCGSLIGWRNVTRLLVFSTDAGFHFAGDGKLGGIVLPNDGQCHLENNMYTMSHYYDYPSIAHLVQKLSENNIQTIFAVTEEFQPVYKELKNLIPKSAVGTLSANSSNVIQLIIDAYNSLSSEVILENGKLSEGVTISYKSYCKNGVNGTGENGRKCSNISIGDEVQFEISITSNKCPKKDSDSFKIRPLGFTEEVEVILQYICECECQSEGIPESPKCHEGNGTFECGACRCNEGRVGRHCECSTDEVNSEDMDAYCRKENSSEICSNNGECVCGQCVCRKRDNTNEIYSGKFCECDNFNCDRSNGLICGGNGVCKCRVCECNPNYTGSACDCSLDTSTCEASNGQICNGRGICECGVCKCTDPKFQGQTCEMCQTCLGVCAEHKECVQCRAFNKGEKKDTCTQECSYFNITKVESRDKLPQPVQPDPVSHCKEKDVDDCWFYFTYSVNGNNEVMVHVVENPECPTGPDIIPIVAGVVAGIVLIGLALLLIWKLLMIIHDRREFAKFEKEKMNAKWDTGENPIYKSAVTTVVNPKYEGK
T2 sequence (P13612 whole entry): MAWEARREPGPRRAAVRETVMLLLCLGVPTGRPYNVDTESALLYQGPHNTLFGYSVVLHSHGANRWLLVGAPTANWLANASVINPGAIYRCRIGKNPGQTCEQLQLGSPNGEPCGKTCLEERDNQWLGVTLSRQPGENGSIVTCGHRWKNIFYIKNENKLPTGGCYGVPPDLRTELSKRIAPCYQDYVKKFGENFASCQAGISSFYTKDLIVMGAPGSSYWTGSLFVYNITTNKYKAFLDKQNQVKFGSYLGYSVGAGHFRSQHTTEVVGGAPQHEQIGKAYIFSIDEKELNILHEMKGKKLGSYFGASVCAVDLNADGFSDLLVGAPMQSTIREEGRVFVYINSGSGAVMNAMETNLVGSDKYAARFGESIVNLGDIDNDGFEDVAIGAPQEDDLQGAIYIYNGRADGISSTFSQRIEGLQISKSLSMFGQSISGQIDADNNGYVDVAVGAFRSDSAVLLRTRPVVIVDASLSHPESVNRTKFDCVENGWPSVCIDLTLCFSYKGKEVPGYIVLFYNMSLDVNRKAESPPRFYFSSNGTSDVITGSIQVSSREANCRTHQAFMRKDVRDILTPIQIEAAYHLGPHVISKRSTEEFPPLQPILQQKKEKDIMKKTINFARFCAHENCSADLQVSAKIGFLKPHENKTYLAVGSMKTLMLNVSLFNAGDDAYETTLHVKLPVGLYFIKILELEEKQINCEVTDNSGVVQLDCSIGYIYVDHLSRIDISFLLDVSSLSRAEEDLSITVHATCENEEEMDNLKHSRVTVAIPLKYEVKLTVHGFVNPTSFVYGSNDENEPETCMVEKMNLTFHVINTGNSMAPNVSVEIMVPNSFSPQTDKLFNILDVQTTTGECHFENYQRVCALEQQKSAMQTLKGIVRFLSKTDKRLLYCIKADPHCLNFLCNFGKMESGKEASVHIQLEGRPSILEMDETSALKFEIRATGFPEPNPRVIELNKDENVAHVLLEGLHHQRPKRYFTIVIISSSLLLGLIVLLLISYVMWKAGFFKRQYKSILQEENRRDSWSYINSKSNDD
In short: (§2)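 Jurkat E6.1 cells labelled with CellTracker green CMFDA (12.5 µM, 30 min, 37 °C), washed, then pre-incubated 30 min at 37 °C with compound or methanol. Plated at 500,000/well on VCAM-1 (α4β1) or ICAM-1 (αLβ2) coated wells (5 µg/mL) for 30 min at 37 °C. Cells lysed in 0.5% Triton X-100; fluorescence read Ex485/Em535. Quadruplicate, at least three repeats.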

[5] = molecular target: Integrin alpha-L/beta-2 (LFA-1) (Homo sapiens, UniProt P05107+P20701); assay: Agonist activity at alphaLbeta2 in human Jurkat E6.1 cells assessed as increase in cell adhesion to ICAM1 pre-incubated for 30 mins before ICAM1 and further incubated for 30 mins by […]; assay type: cell-based; in short: as §2
Integrin alpha-5/beta-1 [6] = molecular target: T3, Integrin alpha-5/beta-1 (Homo sapiens, UniProt P05556+P08648); assay: (§3) Agonist activity at alpha5beta1 in human K562 cells assessed as increase in cell adhesion to fibronectin at 10 ug/ml pre-incubated for 30 mins and further incubated for 1 hr in presence of integrin antagonist c(-RGDfV) by nitrophenyl-N-acetyl-beta-D-glucosaminide substrate based chromogenic assay; details: dose 10.0 µg/ml, time 90.0 min
In short: (§4)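 Agonist-coated wells (10 µg/mL in methanol). Cells pre-treated 10 min before plating with neutralizing anti-α5, anti-αv or anti-α4 antibody (10 µg/mL), or pre-incubated with c(-RGDfV) (1 µM). K562 plated at 50,000/well and Jurkat E6.1 at 500,000/well. Adhesion quantified as in the standard assay.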

Integrin alpha-4/beta-1 [7] = molecular target: T2, Integrin alpha-4/beta-1; assay: Agonist activity at alpha4beta1 in human Jurkat E6.1 cells assessed as increase in cell adhesion to VCAM1 at 10 ug/ml pre-incubated for 30 mins and further incubated for 30 mins in presence of neutralizing antibody against the alpha4 integrin subunit by nitrophenyl-N-acetyl-beta-D-glucosaminide substrate based chromogenic assay; details: dose 10.0 µg/ml, time 60.0 min; in short: as §4
Integrin alpha-4/beta-1 [8] = molecular target: T2, Integrin alpha-4/beta-1; assay: Inhibition of fibronectin binding to […] isolated from human Jurkat E6.1 cells incubated for 1 hr by scintillation-proximity assay based competitive solid-phase binding assay; assay type: tissue-based
Integrin alpha-5/beta-1 [9] = molecular target: T3, Integrin alpha-5/beta-1; assay: as §3, with “pre-incubated for 30 mins” left out, “of neutralizing antibody against the alpha5” for “of”, “subunit” for “antagonist c(-RGDfV)”; details: dose 10.0 µg/ml, time 90.0 min
Integrin alpha-V/beta-3 [10] = molecular target: T1, Integrin alpha-V/beta-3; assay: Agonist activity at human alphaVbeta3 expressed in HEK293 cells assessed as reduction in fibronectin-induced ERK1/2 phosphorylation at 1 to 100 nM by Western blot analysis; assay type: cell-based; details: filed as agonist, dose 1-100 nM
[11] = molecular target: Integrin alpha-L/beta-2 (LFA-1) (Homo sapiens) (UniProt P20701+P05107); assay: Antagonist activity at alphaLbeta2 in human Jurkat E6.1 cells assessed as reduction in ICAM-1-induced ERK1/2 phosphorylation by Western blot analysis; assay type: cell-based; details: filed as antagonist
[12] = molecular target: Integrin alpha-L/beta-2 (Homo sapiens); assay: Binding affinity to human alphaLbeta2 incubated for 1 hr by scintillation-proximity assay based competitive solid-phase binding assay

Compound	IC50 [1] [nM]	Activity (K562)	EC50 (Integrin alpha-V/beta-3 [2]) [nM]	IC50 (Integrin alpha-V/beta-3 [3]) [nM]	EC50 (Integrin alpha-4/beta-1 [4]) [nM]	EC50 [5] [nM]	Activity (Integrin alpha-5/beta-1 [6]; filed as agonist)	Activity (Integrin alpha-4/beta-1 [7])	IC50 (Integrin alpha-4/beta-1 [8]) [nM]	Activity (Integrin alpha-5/beta-1 [6])	Activity (Integrin alpha-5/beta-1 [9])	Activity (Integrin alpha-V/beta-3 [10])	Activity [11]	IC50 [12] [nM]
NCc1ccc(NC(=O)N2C(=O)CC2CC(=O)NCCC(=O)O)cc1.O=C(O)C(F)(F)F (stereo not given)	> 1000	Non-Toxic	> 5000	> 5000	> 5000	> 5000	Active	inactive	–	–	–	–	–	–
Cc1ccccc1NC(=O)N1C(=O)CC1CC(=O)NCC(=O)O (stereo not given)	–	Non-Toxic	> 5000	> 5000	> 5000	> 5000	Active	inactive	> 1000	–	–	–	–	–
Nc1ccc(CNC(=O)N2C(=O)CC2CC(=O)O)cc1.O=C(O)C(F)(F)F (stereo not given)	> 1000	Non-Toxic	–	71.7	–	–	–	–	498	inactive	inactive	Active	Dose-dependent effect	6.7
